Experimental data: ChEMBL document CHEMBL2412956, “Synthesis and biological activity evaluation of 5-pyrazoline substituted 4-thiazolidinones” (Eur J Med Chem, 2013)

Legend:
Type in all cases: functional
SR [1] = test: Cytotoxicity against human SR cells assessed as cell growth at 10 uM after 48 hrs by SRB assay relative to control; details: read-out: Activity
Method in brief: (§1)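 Single-dose NCI screen: compound at 10⁻⁵ M added to tumor cell cultures and incubated for 48 h. The SRB protein-binding dye end point was read spectrophotometrically. Results are percent growth of treated cells relative to untreated controls.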

K562 [2] = test: Cytotoxicity against human K562 cells assessed as cell growth at 10 uM after 48 hrs by SRB assay relative to control; details: K562, 48 h, read-out: Activity
Method in brief: (§2)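 This was the NCI primary screen, with compound added once at 10⁻⁵ M and cultures incubated for 48 h. The endpoint was sulforhodamine B protein staining. Results are expressed as percent growth of treated cells relative to untreated control cells.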

RPMI-8226 [3] = test: Cytotoxicity against human RPMI8226 cells assessed as cell growth at 10 uM after 48 hrs by SRB assay relative to control; details: RPMI-8226, 48 h, read-out: Activity; method in brief: as §2
LOX IMVI [4] = test: Cytotoxicity against human LOXIMVI cells assessed as cell growth at 10 uM after 48 hrs by SRB assay relative to control; details: read-out: Activity; method in brief: as §2
MCF7 = test: Cytotoxicity against human MCF7 cells assessed as cell growth at 10 uM after 48 hrs by SRB assay relative to control; details: MCF7, 48 h, read-out: Activity; method in brief: as §2
LOX IMVI [5] = test: Cytotoxicity against human LOXIMVI cells after 48 hrs by SRB assay
Method in brief: (§3)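 This was the NCI 60-cell-line five-dose screen, using 10-fold dilutions from 100 to 0.01 μM and continuous 48-h exposure. Growth was read by sulforhodamine B protein staining relative to time-zero and untreated controls. […] Where an endpoint was not reached, the value was given as beyond the range tested.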

K562 [6] = test: Cytotoxicity against human K562 cells after 48 hrs by SRB assay; details: K562, 48 h; method in brief: as §3
MDA-MB-435 = test: Cytotoxicity against human MDA-MB-435 cells after 48 hrs by SRB assay; details: MDA-MB-435, 48 h; method in brief: as §3
SR [7] = test: Cytotoxicity against human SR cells after 48 hrs by SRB assay
Method in brief: (§4)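 NCI 60-cell-line panel, five 10-fold concentrations from 100 μM to 0.01 μM (10⁻⁴ to 10⁻⁸ M) with 48-h continuous exposure. Growth was read by SRB protein staining against time-zero and untreated controls. […] Values beyond the tested range are expressed as greater or less than the limit.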

OVCAR-3 [8] = test: Cytotoxicity against human OVCAR3 cells after 48 hrs by SRB assay; details: OVCAR-3, 48 h; method in brief: as §3
SF-295 [9] = test: Cytotoxicity against human SF295 cells assessed as cell growth at 10 uM after 48 hrs by SRB assay relative to control; details: SF-295, 48 h, read-out: Activity; method in brief: as §2
OVCAR-3 [10] = test: Cytotoxicity against human OVCAR3 cells assessed as cell growth at 10 uM after 48 hrs by SRB assay relative to control; details: OVCAR-3, 48 h, read-out: Activity; method in brief: as §2
HL-60(TB) [11] = test: Cytotoxicity against human HL-60(TB) cells assessed as cell growth at 10 uM after 48 hrs by SRB assay relative to control; details: HL-60, 48 h, read-out: Activity; method in brief: as §2
KM12 [12] = test: Cytotoxicity against human KM12 cells after 48 hrs by SRB assay; details: KM12, 48 h; method in brief: as §3
HL-60(TB) [13] = test: Cytotoxicity against human HL-60(TB) cells after 48 hrs by SRB assay; details: HL-60, 48 h; method in brief: as §3
NCI-H460 = test: Cytotoxicity against human NCI-H460 cells after 48 hrs by SRB assay; details: NCI-H460, 48 h; method in brief: as §3
CCRF-CEM [14] = test: Cytotoxicity against human CCRF-CEM cells assessed as cell growth at 10 uM after 48 hrs by SRB assay relative to control; details: read-out: Activity; method in brief: as §2
HOP-62 = test: Cytotoxicity against human HOP62 cells after 48 hrs by SRB assay; details: HOP-62, 48 h; method in brief: as §3
UACC-62 = test: Cytotoxicity against human UACC62 cells after 48 hrs by SRB assay; details: UACC-62, 48 h; method in brief: as §4
RXF 393 = test: Cytotoxicity against human RXF393 cells assessed as cell growth at 10 uM after 48 hrs by SRB assay relative to control; details: RXF 393, 48 h, read-out: Activity; method in brief: as §2
SF-295 [15] = test: Cytotoxicity against human SF295 cells after 48 hrs by SRB assay; details: SF-295, 48 h; method in brief: as §3
CCRF-CEM [16] = test: Cytotoxicity against human CCRF-CEM cells after 48 hrs by SRB assay; method in brief: as §3
786-0 = test: Cytotoxicity against human 786-0 cells after 48 hrs by SRB assay; details: 786-0, 48 h; method in brief: as §3
HCT-116 = test: Cytotoxicity against human HCT116 cells after 48 hrs by SRB assay; details: HCT-116, 48 h; method in brief: as §3
RPMI-8226 [17] = test: Cytotoxicity against human RPMI8226 cells after 48 hrs by SRB assay; details: RPMI-8226, 48 h; method in brief: as §3
KM12 [18] = test: Cytotoxicity against human KM12 cells assessed as cell growth at 10 uM after 48 hrs by SRB assay relative to control; details: KM12, 48 h, read-out: Activity; method in brief: as §2
HOP-92 = test: Cytotoxicity against human HOP92 cells assessed as cell growth at 10 uM after 48 hrs by SRB assay relative to control; details: HOP-92, 48 h, read-out: Activity; method in brief: as §2
PC-3 [19] = test: Cytotoxicity against human PC3 cells assessed as cell growth at 10 uM after 48 hrs by SRB assay relative to control; details: PC-3, 48 h, read-out: Activity; method in brief: as §2
T47D = test: Cytotoxicity against human T47D cells assessed as cell growth at 10 uM after 48 hrs by SRB assay relative to control; details: read-out: Activity; method in brief: as §1
MOLT-4 = test: Cytotoxicity against human MOLT4 cells assessed as cell growth at 10 uM after 48 hrs by SRB assay relative to control; details: MOLT-4, 48 h, read-out: Activity; method in brief: as §2
DU-145 = test: Cytotoxicity against human DU145 cells after 48 hrs by SRB assay; details: DU-145, 48 h; method in brief: as §3
U-251 = test: Cytotoxicity against human U251 cells after 48 hrs by SRB assay; details: U-251, 48 h; method in brief: as §4
PC-3 [20] = test: Cytotoxicity against human PC3 cells after 48 hrs by SRB assay; details: PC-3, 48 h; method in brief: as §3
HCT-15 = test: Cytotoxicity against human HCT15 cells after 48 hrs by SRB assay; details: HCT-15, 48 h; method in brief: as §3

Work on `COc1ccc(C2CC(c3ccccc3)=NN2C(=O)/C=C2\SC(=O)NC2=O)cc1` (centres undefined) yielded a growth at 10 µM (SR [1]) of 39.1%, a growth at 10 µM (K562 [2]) of 58.2% and a growth at 10 µM (RPMI-8226 [3]) of 58.9%. It also gave a growth at 10 µM (LOX IMVI [4]) of 55.7%.

`COc1ccc(C2=NN(C(=O)/C=C3\SC(=O)NC3=O)C(c3ccccc3O)C2)cc1` (centres undefined) gave a growth at 10 µM (MCF7) of 30.3%, a GI50 (LOX IMVI [5]) of 3.21 µM and a TGI (LOX IMVI [5]) of 17.9 µM. The GI50 (K562 [6]) was 4.58 µM, the TGI (K562 [6]) was 100 µM and the GI50 (MDA-MB-435) was 3.91 µM. For the same compound, the TGI (MDA-MB-435) was 31.7 µM, the GI50 (SR [7]) was 2.85 µM and the TGI (SR [7]) was 9.02 µM. It also gave a GI50 (OVCAR-3 [8]) of 3.17 µM, a TGI (OVCAR-3 [8]) of 11 µM and a growth at 10 µM (SF-295 [9]) of -13.4%. For the same compound, the growth at 10 µM (OVCAR-3 [10]) was 36.4%, the growth at 10 µM (HL-60(TB) [11]) was -27.3% and the GI50 (KM12 [12]) was 4.76 µM. It also gave a TGI (KM12 [12]) of 15.3 µM, a GI50 (HL-60(TB) [13]) of 3.35 µM and a TGI (HL-60(TB) [13]) of 9.14 µM. It also gave a GI50 (NCI-H460) of 4.18 µM, a TGI (NCI-H460) of 18.7 µM and a growth at 10 µM (CCRF-CEM [14]) of 19.5%. The GI50 (HOP-62) was 4.85 µM, the TGI (HOP-62) was 19.8 µM and the GI50 (UACC-62) was 2.83 µM. For the same compound, the TGI (UACC-62) was 9.28 µM, the growth at 10 µM (RXF 393) was 31.4% and the GI50 (SF-295 [15]) was 2.99 µM. It also gave a TGI (SF-295 [15]) of 10 µM, a growth at 10 µM (K562 [2]) of 33.2% and a GI50 (CCRF-CEM [16]) of 2.85 µM. For the same compound, the TGI (CCRF-CEM [16]) was 11.3 µM, the GI50 (786-0) was 2.96 µM and the TGI (786-0) was 13.5 µM. For the same compound, the GI50 (HCT-116) was 4.56 µM, the TGI (HCT-116) was 16.4 µM and the GI50 (RPMI-8226 [17]) was 2.12 µM. For the same compound, the TGI (RPMI-8226 [17]) was 6.91 µM, the growth at 10 µM (KM12 [18]) was 29.9% and the growth at 10 µM (HOP-92) was 37.8%. It also gave a growth at 10 µM (PC-3 [19]) of 33.6%, a growth at 10 µM (T47D) of 38% and a growth at 10 µM (MOLT-4) of 16.5%. It also gave a GI50 (DU-145) of 4.64 µM, a TGI (DU-145) of 18.4 µM and a GI50 (U-251) of 4.29 µM. It also gave a TGI (U-251) of 16.6 µM, a GI50 (PC-3 [20]) of 4.63 µM and a TGI (PC-3 [20]) of 44.4 µM. For the same compound, the GI50 (HCT-15) was 4.85 µM and the TGI (HCT-15) was 24.6 µM.
